Each block holds one molecule with its values, some of them ahead of it. Activity calls are given as the source filed them. No cut-off for these calls is given here.
How the values were obtained:
RAW264.7 [1] = test: Inhibition of LPS-induced NO production in mouse RAW264.7 cells assessed as reduction in nitrite level at 20 ug/ml after 24 hrs by Griess reagent method; assay type: functional; conditions: RAW264.7, 24 h
RAW264.7 [2] = test: Cytotoxicity against mouse RAW264.7 cells assessed as reduction in membrane integrity by MTT assay; assay type: cell-based; conditions: in the assay text read “trypan blue exclusion assay” for “MTT assay”
Method in brief: (§1)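 RAW 264.7 cells exposed to compound at 20−60 μg/mL over the course of the experimental procedures. Viability checked by trypan blue exclusion (membrane integrity) and by MTT test (cellular metabolism/mitochondrial respiration).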

RAW264.7 [3] = test: Cytotoxicity against mouse RAW264.7 cells assessed as reduction in cellular metabolism by MTT assay; assay type: ADME, cell-based; method in brief: as §1
RAW264.7 [4] = test: Reduction of TNFalpha mRNA expression in LPS-stimulated mouse RAW264.7 cells by RT-PCR analysis; assay type: functional, cell-based
Method in brief: (§2)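 IL-1beta, IL-6 and TNF-alpha mRNA from RAW 264.7 cells quantified by real-time RT-PCR using intron- or exon−exon boundary spanning primers. Results given as mean normalized expression; IL-6 and TNF-alpha levels normalized to 1000 copies of beta-actin.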

RAW264.7 [5] = test: Inhibition of LPS-induced NO production in mouse RAW264.7 cells assessed as reduction in nitrite level at 30 ug/ml after 24 hrs by Griess reagent method; assay type: functional; conditions: RAW264.7, 24 h
RAW264.7 [6] = test: Inhibition of LPS-induced NO production in mouse RAW264.7 cells assessed as reduction in nitrite level after 48 hrs by Griess reagent method in presence of TLR2 agonist pam2CSK4; assay type: functional, cell-based
Method in brief: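 Cells stimulated through TLR2 with Pam2CSK4 (500 ng/mL) and incubated with compound at 30−60 μg/mL for 48 h. Nitrite read-out by Griess reaction.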

RAW264.7 [7] = test: Inhibition of LPS-induced NO production in mouse RAW264.7 cells assessed as reduction in nitrite level after 24 hrs by Griess reagent method in presence of TLR4 agonist Kdo2; assay type: functional, cell-based
Method in brief: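 TLR4 activation of RAW 264.7 cells with Kdo2-lipid A at 500 ng/mL, together with compound at 30−60 μg/mL for 24 h. Nitrite in the culture medium determined by Griess reaction.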

RAW264.7 [8] = test: Inhibition of LPS-induced NO production in mouse RAW264.7 cells assessed as reduction in nitrite level after 24 hrs by Griess reagent method in presence of TLR2 agonist pam2CSK4; assay type: functional, cell-based
[9] = target: T1, Nuclear factor NF-kappa-B p105 subunit (Mus musculus) (UniProt P25799); test: Inhibition of binding of NFkappa-B p50 subunit to biotinylated consensus sequence in nuclear extract of LPS-stimulated mouse RAW264.7 cells after 1 hr by; assay type: cell-based
T1 sequence (whole entry): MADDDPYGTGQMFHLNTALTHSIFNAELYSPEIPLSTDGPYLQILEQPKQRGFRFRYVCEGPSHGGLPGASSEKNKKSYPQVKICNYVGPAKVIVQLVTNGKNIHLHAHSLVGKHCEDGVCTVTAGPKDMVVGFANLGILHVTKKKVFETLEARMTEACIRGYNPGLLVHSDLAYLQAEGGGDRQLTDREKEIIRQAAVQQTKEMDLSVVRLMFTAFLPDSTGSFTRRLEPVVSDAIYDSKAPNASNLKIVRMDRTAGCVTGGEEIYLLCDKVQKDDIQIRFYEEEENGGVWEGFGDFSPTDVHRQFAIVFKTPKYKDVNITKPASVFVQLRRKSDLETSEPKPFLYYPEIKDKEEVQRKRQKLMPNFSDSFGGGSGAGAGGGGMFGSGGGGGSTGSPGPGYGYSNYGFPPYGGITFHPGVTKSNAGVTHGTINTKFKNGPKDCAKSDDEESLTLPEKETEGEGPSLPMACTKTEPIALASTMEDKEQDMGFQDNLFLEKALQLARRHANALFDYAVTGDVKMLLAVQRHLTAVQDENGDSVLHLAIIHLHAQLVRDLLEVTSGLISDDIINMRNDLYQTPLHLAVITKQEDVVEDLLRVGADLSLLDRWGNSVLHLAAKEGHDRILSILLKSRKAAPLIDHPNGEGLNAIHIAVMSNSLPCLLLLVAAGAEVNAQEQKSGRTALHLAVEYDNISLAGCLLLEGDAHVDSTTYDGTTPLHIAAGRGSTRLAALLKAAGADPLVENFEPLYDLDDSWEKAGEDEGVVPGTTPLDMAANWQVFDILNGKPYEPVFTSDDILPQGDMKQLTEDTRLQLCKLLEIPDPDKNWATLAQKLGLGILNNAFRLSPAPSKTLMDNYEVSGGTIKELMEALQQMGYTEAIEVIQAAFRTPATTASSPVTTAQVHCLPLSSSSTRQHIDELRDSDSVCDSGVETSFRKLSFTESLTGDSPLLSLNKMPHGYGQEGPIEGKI
Method in brief: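 RAW 264.7 cells (1 × 10^6) seeded in six-well plates, with LPS and compound added together for 1 h. Nuclear extracts prepared and binding of NF-κB p50 to a biotinylated consensus sequence read as relative light units.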

RAW264.7 [10] = test: Cytotoxicity against mouse RAW264.7 cells assessed as reduction in mitochondrial respiration by MTT assay; assay type: cell-based; method in brief: as §1
RAW264.7 [11] = test: Reduction of iNOS expression in LPS-stimulated mouse RAW264.7 cells after 24 hrs by Western blot analysis; assay type: functional, cell-based
Method in brief: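 Cells treated with LPS and compound at 10−60 μg/mL for 24 h. Lysates immunoblotted with rabbit polyclonal anti-iNOS, detecting a 130 kD band matched to purified iNOS. Beta-actin (43 kD) used as loading control.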

RAW264.7 [12] = test: Reduction of IL-6 mRNA expression in LPS-stimulated mouse RAW264.7 cells by RT-PCR analysis; assay type: functional, cell-based; method in brief: as §2
RAW264.7 [13] = test: Reduction of IL-1beta mRNA expression in LPS-stimulated mouse RAW264.7 cells by RT-PCR analysis; assay type: functional, cell-based; method in brief: as §2
RAW264.7 [14] = test: Inhibition of LPS-induced NO production in mouse RAW264.7 cells assessed as reduction in nitrite level after 24 hrs by Griess reagent method in presence of IFN-gamma; assay type: functional, cell-based
Method in brief: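 Stimulation of the JAK-STAT pathway in RAW 264.7 cells with interferon-gamma at 100 U/mL in the presence of compound. Inducible NO synthesis measured as medium nitrite by Griess reaction.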

[15] = target: Transcription factor p65 (Mus musculus) (UniProt Q04207); test: Inhibition of NFkappa-B p65 subunit nuclear translocation in LPS-stimulated mouse RAW264.7 cells preincubated for 30mins before LPS treatment by Western blot analysis; assay type: cell-based
Transcription factor p65 (Mus musculus), sequence (Q04207 whole entry): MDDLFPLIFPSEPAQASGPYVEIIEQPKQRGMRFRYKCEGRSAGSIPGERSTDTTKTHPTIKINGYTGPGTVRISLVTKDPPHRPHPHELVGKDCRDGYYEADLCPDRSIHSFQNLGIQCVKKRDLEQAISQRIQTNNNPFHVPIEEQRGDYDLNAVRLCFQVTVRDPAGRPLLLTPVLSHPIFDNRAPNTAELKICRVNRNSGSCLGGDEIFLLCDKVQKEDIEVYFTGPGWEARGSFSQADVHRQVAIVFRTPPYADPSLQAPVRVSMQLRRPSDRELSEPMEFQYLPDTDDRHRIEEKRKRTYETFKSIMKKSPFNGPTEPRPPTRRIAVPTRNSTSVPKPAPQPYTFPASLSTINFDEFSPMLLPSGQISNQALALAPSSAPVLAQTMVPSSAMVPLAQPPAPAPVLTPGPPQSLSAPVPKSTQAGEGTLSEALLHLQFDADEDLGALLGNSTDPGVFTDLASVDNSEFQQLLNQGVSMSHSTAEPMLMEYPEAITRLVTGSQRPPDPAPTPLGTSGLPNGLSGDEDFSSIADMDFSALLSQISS
Method in brief: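 Macrophages pre-incubated with compound at 20−60 μg/mL for 30 min, then stimulated with LPS for 20 min. Nuclear extracts immunoblotted against NF-κB p65, detected as a 65 kD band.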

RAW264.7 [16] = test: Inhibition of LPS-induced NO production in mouse RAW264.7 cells assessed as reduction in nitrite level after 24 hrs by Griess reagent method in presence of TLR4 agonist Kdo2
RAW264.7 [17] = test: Cytotoxicity against LPS-stimulated mouse RAW264.7 cells assessed as decrease in total mRNA transcription after 24 hrs by RT-PCR analysis; assay type: cell-based; conditions: raw264.7, 24 h
Method in brief: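 LPS-stimulated RAW 264.7 macrophages co-incubated with test compound at 20−60 μg/mL for 24 h. iNOS mRNA (775 bp) and beta-actin mRNA (513 bp) analysed by semiquantitative competitive RT-PCR, with actin mRNA used to judge any generalized fall in transcription. One representative of three experiments.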

[18] = target: T2, Nitric oxide synthase, inducible (Mus musculus) (UniProt P29477); test: Inhibition of iNOS in mouse RAW264.7 cells at 60 ug/ml; assay type: cell-based
T2 sequence (whole entry): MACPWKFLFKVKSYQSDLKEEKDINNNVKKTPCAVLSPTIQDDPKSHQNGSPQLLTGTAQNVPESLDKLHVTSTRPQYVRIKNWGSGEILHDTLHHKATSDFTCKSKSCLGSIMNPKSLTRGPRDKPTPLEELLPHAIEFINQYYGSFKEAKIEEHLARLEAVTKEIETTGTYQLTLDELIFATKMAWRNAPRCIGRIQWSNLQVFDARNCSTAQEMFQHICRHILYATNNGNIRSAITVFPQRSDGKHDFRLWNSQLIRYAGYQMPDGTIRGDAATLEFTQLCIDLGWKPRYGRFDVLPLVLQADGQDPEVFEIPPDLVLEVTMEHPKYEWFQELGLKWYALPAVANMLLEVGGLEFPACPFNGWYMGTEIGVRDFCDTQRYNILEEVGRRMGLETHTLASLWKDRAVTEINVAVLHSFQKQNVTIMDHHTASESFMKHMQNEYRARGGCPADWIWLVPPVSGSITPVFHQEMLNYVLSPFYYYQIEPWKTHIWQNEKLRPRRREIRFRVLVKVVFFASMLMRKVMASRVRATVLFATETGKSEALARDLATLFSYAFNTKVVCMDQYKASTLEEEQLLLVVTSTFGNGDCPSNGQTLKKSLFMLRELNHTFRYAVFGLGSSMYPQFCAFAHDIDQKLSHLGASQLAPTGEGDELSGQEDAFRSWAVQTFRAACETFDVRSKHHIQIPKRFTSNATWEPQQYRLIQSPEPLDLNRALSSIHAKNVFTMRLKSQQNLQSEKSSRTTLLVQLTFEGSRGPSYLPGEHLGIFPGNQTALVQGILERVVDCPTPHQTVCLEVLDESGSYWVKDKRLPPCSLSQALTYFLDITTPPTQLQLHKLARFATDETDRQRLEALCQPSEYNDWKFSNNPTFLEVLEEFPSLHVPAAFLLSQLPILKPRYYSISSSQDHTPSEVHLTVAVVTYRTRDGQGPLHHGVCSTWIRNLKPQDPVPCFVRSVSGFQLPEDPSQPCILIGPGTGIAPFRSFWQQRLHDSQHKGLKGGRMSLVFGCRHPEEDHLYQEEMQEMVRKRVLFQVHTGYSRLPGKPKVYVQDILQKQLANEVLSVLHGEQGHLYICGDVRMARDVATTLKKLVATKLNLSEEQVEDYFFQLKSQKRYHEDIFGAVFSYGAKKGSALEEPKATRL
Method in brief: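 Cytosolic iNOS enzymatic activity assayed with compound at 60 μg/mL final concentration, compared with incubations lacking compound. L-NAME (300 μM) and W1400 (50 μg/mL) served as reference inhibitors.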

RAW264.7 [19] = test: Inhibition of LPS-induced NO production in mouse RAW264.7 cells assessed as reduction in nitrite level at 60 ug/ml after 24 hrs by Griess reagent method; assay type: functional; conditions: RAW264.7, 24 h
RAW264.7 [20] = test: Reduction of iNOS mRNA expression in LPS-stimulated mouse RAW264.7 cells after 24 hrs by RT-PCR analysis; assay type: functional, cell-based
Method in brief: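 LPS-stimulated macrophages given compound at 20−60 μg/mL for 24 h. iNOS mRNA (775 bp) measured by semiquantitative competitive RT-PCR against beta-actin mRNA (513 bp). One representative of three experiments.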

RAW264.7 [21] = test: Inhibition of LPS-induced NO production in mouse RAW264.7 cells assessed as reduction in nitrite level within 24 hrs by Griess reagent method; assay type: functional, cell-based; conditions: for IC50: RAW264.7, 24 h
[22] = target: T2, Nitric oxide synthase, inducible (Mus musculus); conditions: RAW264.7, 300 uM
[23] = target: T2, Nitric oxide synthase, inducible (Mus musculus); test: Inhibition of iNOS in mouse RAW264.7 cells at 50 ug/ml; assay type: cell-based

inhibition [9]: Active
inhibition [15]: Dose-dependent effect
inhibition [18]: inactive
IC50 (RAW264.7 [21]): 17.7 µM
Structure (SMILES): O=C(O[C@H]1[C@@H]2OC(=O)c3cc(O)c(O)c(O)c3-c3c4cc(c(O)c3O)Oc3c(cc(O)c(O)c3O)C(=O)O[C@H]3C(O)O[C@@H]5COC(=O)c6cc(O)c(O)c(O)c6-c6c(cc(c(O)c6O)Oc6c(cc(O)c(O)c6O)C(=O)O[C@H]1C(O)O[C@@H]2COC4=O)C(=O)O[C@H]5[C@@H]3OC(=O)c1cc(O)c(O)c(O)c1)c1cc(O)c(O)c(O)c1 (stereo not given in full) [OENOTHEIN B]
inhibition at 20 µg/mL (RAW264.7 [1]): 34.8%
Activity (RAW264.7 [2]): Non-toxic
Activity (RAW264.7 [3]): Non-toxic
Activity (RAW264.7 [4]): Active
inhibition at 30 µg/mL (RAW264.7 [5]): 64.6%
inhibition (RAW264.7 [6]): Dose-dependent effect
inhibition (RAW264.7 [7]): Dose-dependent effect
inhibition (RAW264.7 [8]): Dose-dependent effect
Activity (RAW264.7 [10]): Non-toxic
Activity (RAW264.7 [11]): Dose-dependent effect
Activity (RAW264.7 [12]): Active
Activity (RAW264.7 [13]): Active
inhibition (RAW264.7 [14]): inactive
inhibition (RAW264.7 [16]): Dose-dependent effect
Activity (RAW264.7 [17]): Non-toxic
inhibition at 60 µg/mL (RAW264.7 [19]): 87.9%
Activity (RAW264.7 [20]): Dose-dependent effect
inhibition (RAW264.7 [21]): Dose-dependent effect

Structure (SMILES): COC(=O)[C@@H](N)CCCNC(=N)N[N+](=O)[O-]
inhibition [22]: > 70%

inhibition [23]: > 70%
Structure (SMILES): CC(=N)NCc1cccc(CN)c1

Structure (SMILES): O=C(O)c1cc(O)c(O)c(O)c1 [GALLIC ACID]
IC50 (RAW264.7 [21]): 632 µM

Source: ChEMBL document CHEMBL2176877, “Inhibition of NF-κB-dependent cytokine and inducible nitric oxide synthesis by the macrocyclic ellagitannin oenothein B in TLR-stimulated RAW 264.7 macrophages” (J Nat Prod, 2012)
